Most compounds without a hit are left out; they make up all but 1.8% or so of the library.
SUMO1 PPI mod: modulators of SUMO1 protein-protein interactions, primary screen, biochemical, uHTS | Small ubiquitin-related modifier 1 (Homo sapiens), P63165 | SUMO1 binding to a labelled peptide, TR-FRET, 1 h | inhibition, % at 20 µM | actives 0.33% (n = 360,000) | AID 602429, 2012; in the data active means inhibition above about 37%
Target sequence (P63165 whole entry, looked up): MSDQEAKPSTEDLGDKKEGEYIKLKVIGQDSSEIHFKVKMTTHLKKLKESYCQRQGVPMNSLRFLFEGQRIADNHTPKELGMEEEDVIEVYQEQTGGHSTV
Scp1 inh: Scp-1 phosphatase inhibitors, primary screen, biochemical, colorimetric, uHTS | Recombinant Scp1, phosphopeptide, malachite green phosphate absorbance | inhibition, % at 20 µM | actives 0.88% (n = 340,000) | Carboxy-terminal domain RNA polymerase II polypeptide A small phosphatase 1 (Homo …;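 active means inhibition above about 50% at 20 µM, limit read from the data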;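 further: plate controls were DMSO wells with enzyme for no effect and wells lacking enzyme for full effect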
Target sequence (Q9GZU7 76-261 limits assumed): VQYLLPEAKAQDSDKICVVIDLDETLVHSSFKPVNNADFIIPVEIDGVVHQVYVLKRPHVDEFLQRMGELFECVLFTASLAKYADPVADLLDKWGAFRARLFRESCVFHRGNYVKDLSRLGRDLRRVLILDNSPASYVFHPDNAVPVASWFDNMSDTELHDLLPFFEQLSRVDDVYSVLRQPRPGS
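assay system = SCP-1 phosphatase catalytic domain, residues 76-261 | buffer or medium = 50 mM Tris acetate pH 5.5, 0.005% Tween-20, 10 mM MgCl2 | incubation = enzyme reaction 45 min at room temperature, colour 5 min, stabilisation 30 min | signal = Phosphate-binding colour reagent, absorbance read at 630 nm | measure = % inhibition at 20 µM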
HKDC1 inhibitor: HKDC1 hexokinase inhibitors, primary screen, biochemical, fluorescence, uHTS | Q2TB90 | recombinant HKDC1, G6PDH/diaphorase resazurin coupled fluorescence | inhibition, % at 20 µM | actives 0.16% (n = 340,000);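 active means inhibition above about 35% when tested at 20 µM, limit read from the data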;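 further: plate controls were DMSO wells with enzyme for no effect and DMSO wells lacking enzyme for full effect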
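Test system: Recombinant HKDC1 (HK5) hexokinase enzyme, produced in-house | Input: HKDC1 at 5 µg/mL | Buffer or medium: Tris pH 8.0 buffer with MgCl2, Tween-20, BSA, BME | Schedule: 90 min reaction incubation at room temperature, dark | Technique: Resazurin-to-resorufin fluorescence via G6PDH and diaphorase coupling, 525/613 nm | Controls: DMSO wells with and without enzyme mix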
LMPTP block: LMPTP phosphatase inhibitors, primary screen, biochemical, fluorescence intensity, uHTS. Low molecular weight phosphotyrosine protein phosphatase (Homo sapiens), P24666. recombinant LMPTP-A, OMFP fluorogenic substrate. inhibition, % at 20 µM. actives 0.22% (n = 360,000). AID 651560, 2012;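 active means compounds that cut the enzyme signal by at least half of the control window in the single-dose screen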;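 further: plate controls were DMSO wells with enzyme plus substrate for no effect and substrate without enzyme for full effect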
Target sequence (P24666 whole entry, looked up): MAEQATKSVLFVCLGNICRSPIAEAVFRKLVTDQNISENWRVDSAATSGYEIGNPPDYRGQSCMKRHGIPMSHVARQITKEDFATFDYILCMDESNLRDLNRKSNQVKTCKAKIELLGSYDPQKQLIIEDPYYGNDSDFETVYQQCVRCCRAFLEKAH
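Test system: LMPTP-A phosphatase enzyme. Amount: LMPTP-A at 0.625 nM final in the reaction. Reagent: OMFP substrate, 400 µM final. Times: 50 min at room temperature. Signal: endpoint fluorescence intensity from OMFP dephosphorylation. Read-out basis: % inhibition. Benchmarks: no-enzyme and uninhibited controls.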
DNMT1 block: human DNMT1 methyltransferase inhibitors, primary screen, biochemical, molecular beacon, fluorescence, HinP1I cleavage, uHTS. actives 0.83% (n = 360,000). AID 588458, 2011. DNA (cytosine-5)-methyltransferase 1 (Homo sapiens), P26358. inhibition (reported as % activation of signal), % at 10 µM; in the data active means inhibition above about 50%
STEP inh: STEP phosphatase inhibitors, primary screen, biochemical, fluorescence intensity, uHTS | Tyrosine-protein phosphatase non-receptor type 5 (Homo sapiens), P54829 | recombinant STEP, OMFP fluorogenic substrate | inhibition, % at 20 µM | actives 0.25% (n = 360,000) | AID 588621, 2011;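 active means inhibition at 20 µM, scaled per plate between control wells, above about 37%, limit read from the data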;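 further: 0% = DMSO with enzyme and substrate and 100% = substrate only without enzyme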
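Material: STEP (striatal-enriched tyrosine phosphatase) enzyme, cell-free; Compound dosing: 20 µM single dose in 1% DMSO; Technique: fluorescence read at 480 nm ex / 540 nm em; Times: reaction 20 min, ambient temperature; Medium: 50 mM Bis-Tris pH 6.0 with 2.5 mM DTT and 0.005% Tween 20; Also added: OMFP at 25 µM.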
Scp1 confirm: Scp-1 phosphatase inhibitors, retest, confirmation, biochemical, colorimetric, single concentration. inhibition, % at 20 µM. AID 540281, 2011. recombinant SCP-1 catalytic domain, phosphate release, malachite green absorbance. actives 61% (n = 2,500). shares compounds with Scp1 inh;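 further: plate controls were DMSO with enzyme for no effect and buffer wells lacking enzyme for full effect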
Scp-1 MG ctr: colorimetric readout interference by compounds, confirmation, artefact control for Scp-1 inhibitor project, biochemical, single concentration; shares compounds with Scp1 inh; 2,500 tested, under 10 active; Colorimetric interference counterscreen, malachite green absorbance 630 nm; apparent inhibition (interference), % at 20 µM;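 further: compounds added after enzyme reaction finished so only phosphate colour detection is probed; plate controls were DMSO wells with completed Scp-1 reaction for no effect and substrate wells lacking enzyme for full effect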
Scp1 DSF: Scp-1 binding by thermal shift, confirmation, orthogonal assay for Scp-1 inhibitor project, biophysical, differential scanning fluorimetry; thermal shift relative to vanadate control, % at 40 µM; shares compounds with Scp1 inh; actives 25% (n = 1,500); Recombinant SCP1, Sypro Orange thermal shift Tm;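 active means substances whose mean melting-temperature shift, as a percentage of the reference inhibitor's shift, reaches about 5.3%, limit read from the data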;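 further: 0% = Tm of DMSO wells and 100% = Tm with sodium orthovanadate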
Active calls of the source: *.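 How the source made its calls, unless noted: active means inhibition of at least 30% at 20 µM; inactive means the rest.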

How did COC(=O)CCC(=O)OC1(C)C(=O)C2=CN(C3CC3)C(c3ccc(OC)cc3)=CC2=C(Br)C1=O (centres undefined) do in these assays?
SUMO1 PPI mod: -15.7; Scp1 inh: 11.0; HKDC1 inhibitor: 34.3; LMPTP block: 8.7; DNMT1 block: -12.2; STEP inh: -0.3

What do the screens show for `C[n+]1cnn2c1SCC1(COC1)C2`?
SUMO1 PPI mod: -0.8; Scp1 inh: 104.3*; HKDC1 inhibitor: 8.4; LMPTP block: -2.5; DNMT1 block: -1.4; STEP inh: -1.2; Scp1 confirm: -12.0; Scp-1 MG ctr: -15.1

What do the screens show for `COc1ccc(/C=C/C(=O)Oc2cccc(/C=N/NC(=O)c3cccc(F)c3)c2)cc1`?
SUMO1 PPI mod: 0.6; Scp1 inh: 86.9*; HKDC1 inhibitor: 2.7; LMPTP block: 5.2; DNMT1 block: 4.0; STEP inh: 0.0; Scp1 confirm: 36.9*; Scp-1 MG ctr: -10.9; Scp1 DSF: -11.7

How did O=C(N/N=C/c1ccc2c(c1)OCO2)c1ccc(COCC(F)(F)C(F)F)cc1 do in these assays?
SUMO1 PPI mod: 5.6; Scp1 inh: 72.1*; HKDC1 inhibitor: 10.1; LMPTP block: 24.8; DNMT1 block: 7.1; STEP inh: 9.0; Scp1 confirm: 77.0*; Scp-1 MG ctr: -10.9; Scp1 DSF: -11.9

What do the screens show for `Cc1ccc(S(=O)(=O)N2CCN(C(=O)CN3CCN(c4ccc(O)cc4)CC3)CC2)cc1`?
SUMO1 PPI mod: 0.1; Scp1 inh: -6.5; HKDC1 inhibitor: 2.3; LMPTP block: 4.5; DNMT1 block: -5.0; STEP inh: 0.4

Results for Nc1cc2c(cc1[N+](=O)[O-])OCCO2 ?
SUMO1 PPI mod: -31.3; Scp1 inh: -3.9; HKDC1 inhibitor: -11.3; LMPTP block: 1.1; DNMT1 block: 0.0; STEP inh: 1.1

Results for CC(Nc1nc(-c2cccnc2)nc2ccccc12)c1ccc(F)cc1 (centres undefined) ?
SUMO1 PPI mod: 1.2; Scp1 inh: -5.3; HKDC1 inhibitor: -3.1; LMPTP block: 35.8; DNMT1 block: -4.2; STEP inh: 0.4

What do the screens show for `COc1ccccc1/C=C1\SC(=S)N(CCC(=O)Nc2ccc(C(=O)O)c(O)c2)C1=O`?
SUMO1 PPI mod: 4.2; Scp1 inh: -10.6; HKDC1 inhibitor: 13.0; LMPTP block: 11.8; DNMT1 block: -17.7; STEP inh: 5.5

How did Cc1ccc(S(=O)(=O)C(C#N)c2nc3ccccc3nc2N2CC(C)OC(C)C2)cc1C (centres undefined) do in these assays?
SUMO1 PPI mod: -8.9; Scp1 inh: 78.6*; HKDC1 inhibitor: 8.4; LMPTP block: 0.3; DNMT1 block: -8.9; STEP inh: -1.8; Scp1 confirm: -13.1; Scp-1 MG ctr: -18.6

What do the screens show for `Cc1c(F)cccc1NC(=O)CCCCCC1NC(=O)NC1C` (centres undefined)?
SUMO1 PPI mod: 0.9; Scp1 inh: -0.7; HKDC1 inhibitor: -2.7; LMPTP block: -1.0; DNMT1 block: 0.3; STEP inh: -4.8; Scp1 confirm: -0.2; Scp-1 MG ctr: -6.8

What do the screens show for `CCN1/C(=C\C(C)=O)Sc2ccc(OC)cc21`?
SUMO1 PPI mod: -4.8; Scp1 inh: 95.6*; HKDC1 inhibitor: -2.8; LMPTP block: -2.0; DNMT1 block: 3.8; STEP inh: 1.5; Scp1 confirm: 9.5; Scp-1 MG ctr: -4.9

Results for COc1ccc(C)cc1S(=O)(=O)Nc1ccc2c(c1)N(C(C)=O)CCC2 ?
SUMO1 PPI mod: 0.5; Scp1 inh: 2.2; HKDC1 inhibitor: -1.0; LMPTP block: -0.9; DNMT1 block: -0.3; STEP inh: -2.3

What do the screens show for `COc1ccccc1NS(=O)(=O)c1cc(NC(=O)C(C)(C)C)ccc1N1CCOCC1`?
SUMO1 PPI mod: 1.6; Scp1 inh: -6.2; HKDC1 inhibitor: -1.6; LMPTP block: 1.1; DNMT1 block: 0.0; STEP inh: -0.1

What do the screens show for `Cc1noc(C)c1-c1ccc(C(=O)NCc2cccs2)c2occc12`?
SUMO1 PPI mod: 12.2; LMPTP block: -0.1; DNMT1 block: -0.8; STEP inh: -1.9

What do the screens show for `CNCc1ccccc1Sc1cccc(O)c1`?
SUMO1 PPI mod: 2.2; Scp1 inh: -4.9; HKDC1 inhibitor: -0.6; LMPTP block: 1.6; DNMT1 block: -0.4; STEP inh: -0.2

What do the screens show for `CC(C)N(CCCNC(=O)Cn1c(=O)c2cccn2c2ccc(F)cc21)Cc1ccccc1`?
SUMO1 PPI mod: -2.5; Scp1 inh: -4.0; HKDC1 inhibitor: -2.6; LMPTP block: -0.6; DNMT1 block: 0.5; STEP inh: -3.3

What do the screens show for `CC1(C(=O)NCc2ccc3c(c2)OCO3)CCN1C(=O)Cc1ccc(Cl)cc1Cl` (centres undefined)?
SUMO1 PPI mod: -1.5; LMPTP block: 0.1; DNMT1 block: -0.5; STEP inh: 3.4

What do the screens show for `COC(=O)c1sccc1S(=O)(=O)Nc1ccc(C(O)(C(F)(F)F)C(F)(F)F)cc1`?
SUMO1 PPI mod: 0.0; LMPTP block: -1.1; DNMT1 block: -1.8; STEP inh: -0.6

What do the screens show for `CCC1(c2ccccc2)NC(=O)N(CC(=O)NCc2ccncc2)C1=O` (centres undefined)?
SUMO1 PPI mod: -2.5; Scp1 inh: -9.8; HKDC1 inhibitor: 3.3; LMPTP block: -2.2; DNMT1 block: -0.8; STEP inh: -2.2

How did O=C(NN=C1c2ccccc2-c2ccccc21)c1ccccn1 do in these assays?
SUMO1 PPI mod: -8.7; Scp1 inh: 72.8*; HKDC1 inhibitor: -5.2; LMPTP block: 25.0; DNMT1 block: 3.8; STEP inh: 8.1; Scp1 confirm: 24.4; Scp-1 MG ctr: -21.7
